Here are results for three molecules from publication PMC4279188 (Theranostics, 2015).

For one data set, the system named is VEGF. The data set can be described thus: Western blot of HUVECs, VEGF. The data set is classed as cell-based, human. To be noted: co-treatment with PEG-Ex4. The gist of the method:
(§1)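 HUVEC lysates were prepared in RIPA buffer and protein was quantified by BCA. Proteins were resolved by SDS-PAGE and transferred to nitrocellulose, then blocked in 5% milk. Blots were probed overnight at 4 °C with anti-VEGF or anti-pAkt plus anti-β-actin, followed by secondary antibodies. Detection was by chemiluminescence on X-ray film. pAkt blots were stripped at 50 °C for 30 min and reprobed for total Akt. Data are mean ± SEM.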

In another data set the test system is Akt. The data set can be described thus: Western blot of HUVECs, phosphorylated Akt. The data set is classed as cell-based, human. To be noted: co-treatment with PEG-Ex4. The gist of the method:
as §1

For data set [1] the following is noted: breakdown by dipeptidyl peptidase-4 (DPP4); no reference given for the value; cited from earlier work.

As to `O=c1cc(N2CCOCC2)oc2c(-c3ccccc3)cccc12` [LY294002], the “effect of PEG-Ex4 on VEGF expression in HUVECs, inhibition by co-treatment” value with VEGF was “abolished”. Further, in the data set on Akt, the “effect of PEG-Ex4 on p-Akt in HUVECs, inhibition by co-treatment” value is listed as “abolished the effect of PEG-Ex4 on p-Akt”.
For exendin-4(9-39), in that order: “abolished” and “abolished the effect of PEG-Ex4 on p-Akt”.
With glucagon-like peptide-1 [GLP-1], the “half-life, in words” value in data set [1] is listed as “a few minutes”.
